Measured values gathered from unrelated publications.
Protocols differ between the studies behind these lines.
Target: Tyrosine-protein kinase ZAP-70 (ZAP70, Homo sapiens, UniProt P43403)
One construct used (P43403 1-619): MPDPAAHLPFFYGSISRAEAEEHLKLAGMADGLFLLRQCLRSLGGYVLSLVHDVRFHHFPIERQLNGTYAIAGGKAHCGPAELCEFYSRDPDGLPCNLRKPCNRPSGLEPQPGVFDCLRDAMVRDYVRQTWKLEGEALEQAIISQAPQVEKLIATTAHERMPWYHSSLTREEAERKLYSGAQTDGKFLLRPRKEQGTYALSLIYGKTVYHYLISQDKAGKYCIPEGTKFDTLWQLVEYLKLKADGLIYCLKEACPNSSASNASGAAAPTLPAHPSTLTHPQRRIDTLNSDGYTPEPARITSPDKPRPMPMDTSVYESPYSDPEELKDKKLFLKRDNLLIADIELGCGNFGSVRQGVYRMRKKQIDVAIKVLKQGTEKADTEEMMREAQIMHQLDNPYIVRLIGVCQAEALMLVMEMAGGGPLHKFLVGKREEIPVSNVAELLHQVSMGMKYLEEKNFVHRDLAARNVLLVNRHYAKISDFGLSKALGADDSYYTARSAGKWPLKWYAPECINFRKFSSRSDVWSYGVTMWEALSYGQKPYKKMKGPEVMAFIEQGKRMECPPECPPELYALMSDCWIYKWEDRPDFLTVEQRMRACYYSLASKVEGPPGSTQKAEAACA

Compound | test | conditions | endpoint | result
C#Cc1n[nH]c2c(-c3cn(C(C)c4ccccn4)c(=O)[nH]c3=O)cc(F)cc12 (stereo not drawn) | enzyme activity, inhibitor | 1 µM | inhibition | 16.2%
c1ccc(C(NCCNC(c2ccccc2)c2ccccc2)c2ccccc2)cc1 | enzyme activity, inhibitor | 10 µM | inhibition | 3%
O=c1[nH]c2ccccc2n1C1CCN(Cc2ccc(-c3[nH]c4cc5ncnc5cc4nc3-c3ccccc3)cc2)CC1 | cell-free assay | 0.5 µM | remaining signal | 97.3%
Cn1cc(-c2cccc(N3CCc4c(sc5c4CC(C)(C)C5)C3=O)c2CO)cc(Nc2ccncn2)c1=O | enzyme activity, inhibitor | 1 µM | inhibition | 3%
N#CC1(c2ccccn2)CCN(Cc2cc(C(=O)O)c(=O)n3ccccc23)CC1 | cell-free assay, competition with immobilised ligand | 1 µM | remaining binding | 100%
Cc1ncc(C)n2nc(/C=C/c3nc(N4CCCC4)cc(N4CCOCC4)n3)nc12 | enzyme activity, inhibitor | 10 µM | inhibition | -6%
COc1ncccc1-c1cnn2ccc(N3CCN(C(=O)OC(C)C)CC3)nc12 | binding, competition with immobilised ligand | 1 µM | remaining binding | 88%
O=C(Nc1cccnn1)N1CCN([C@@H]2CCOc3cc(C(F)(F)F)ccc32)CC1 | enzyme activity, inhibitor | 20 µM | inhibition | 1%
CC(C)(C)c1cc(C=C(C#N)C#N)cc(Br)c1O | enzyme activity, inhibitor | 0.5 µM | remaining activity | 91.6%
C[C@H](C(=O)N[C@H]1COc2ccccc2[C@@H]1S(C)(=O)=O)c1ccc(F)cc1 | enzyme activity, inhibitor | 10 µM | inhibition | 5%
Cn1cncc1[C@@](O)(COc1ccc(C#N)cc1-c1ccc(OC(F)(F)F)cc1)c1ccc(C#N)cc1 | cell-free assay, competition with immobilised ligand | 1 µM | remaining binding | 100%
Cc1nn(C)cc1-c1nc2c(N3CCN(Cc4ccc(Cl)cc4)CC3)c(Cl)cnc2[nH]1 | binding, competition with immobilised ligand | 1 µM | remaining binding | 100%
COc1cc(Nc2ncc(F)c(Nc3ccc4c(n3)NC(=O)C(C)(C)O4)n2)cc(OC)c1OC | binding | 10 µM | inhibition | 100%
Nc1ncc(-c2nc(N3CCOCC3)nc(N3CCOCC3)n2)c(C(F)F)n1 | binding, competition with immobilised ligand | 10 µM | remaining binding | 94%
Cn1cc(-c2cc(F)cc(N3CCn4c(cc5c4CCCC5)C3=O)c2CO)cc(Nc2ccc(N3CCN(C4COC4)CC3)cn2)c1=O | enzyme activity, inhibitor | 0.1 µM | inhibition | 16%
